Test results published in publication PMC6996349 (Hepatology Communications, 2019).

Assays:
[1] = test system: APOE*3Leiden.CETP mice; test: Hepatic lipotoxic lipid species; assay type: in vivo; details: 20 weeks, versus control
In short: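 Male APOE*3Leiden.CETP mice aged 8-15 weeks on a high-fat diet (24% wt/wt lard, 1% wt/wt cholesterol), n = 12/group. Mice received daily corn-oil vehicle gavage or test compound at 112 mg/kg/d by oral gavage for 20 weeks, starting with the diet. Harvested livers underwent lipidomics and reduced/oxidized glutathione assays. Mean ± SEM; Kruskal-Wallis then Mann-Whitney U.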

[2] = test system: APOE*3Leiden.CETP mice; assay type: in vivo
In short: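 High-fat/cholesterol-fed male APOE*3Leiden.CETP mice aged 8-15 weeks, n = 12/group, given corn-oil vehicle or test compound at 112 mg/kg/d by daily oral gavage for 20 weeks. Liver cross sections were stained with H&E or sirius red and scored with an adapted human NASH grading system. Hepatic lipids were determined biochemically. Body weight was monitored regularly. Mean ± SEM; nonparametric group comparisons.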

[3] = test system: ob/ob mice; test: Glucose metabolism and insulin resistance in ob/ob mice; assay type: in vivo; details: for Glucose metabolism, effect: fenofibrate 100, pioglitazone 30 mg/kg/d in diet
In short: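 Male ob/ob mice aged 6-8 weeks, n = 10/group, either untreated or given test compound at 135 mg/kg/d in the diet for 5 weeks. Reference-agent groups were also dosed in the diet. Blood glucose, insulin, HbA1c and HOMA-IR were measured after 4 weeks on tail-vein EDTA blood taken after a 4-h fast. Body weight was recorded between 8 and 9 am. Mean ± SEM; Kruskal-Wallis then Mann-Whitney U.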

[4] = test system: NASH patients; details: PIVENS study; cited from earlier work
[5] = test system: subjects with elevated triglycerides; details: 4 g/day oral; cited from earlier work
[6] = test system: NASH patients; details: 1.8 or 2.7 g/day, 1 year; cited from earlier work
[7] = 20 weeks, icosabutate 112 mg/kg/d, rosiglitazone 13 mg/kg/d

Compound: CN(CCOc1ccc(CC2SC(=O)NC2=O)cc1)c1ccccn1 (stereo not shown) [rosiglitazone]
- Hepatic GSH:GSSG ratio, effect [1]: had no effect
- Hepatic GSSG, effect [1]: had no effect
- Hepatic concentration of FFAs, effect [1]: had no effect
- Hepatic concentration of HETEs (11[R]‐, 12‐, 15[S] isomers), effect [1]: significant increase
- Hepatic concentration of arachidonic acid, effect [1]: had no effect
- Hepatic concentration of bile acids, effect [1]: had no effect
- Hepatic concentration of ceramides, effect [1]: had no effect
- Hepatic concentration of diacylglycerols (DAGs), effect [1]: had no effect
- Fibrosis, effect ([2]; 20 weeks): no change
- Number of inflammatory cell aggregates, change versus control ([2]; 20 weeks): −67%
- Serum amyloid A, change versus control ([2]; 20 weeks): −46%
- Hepatic cholesterol ester, effect ([2]; 20 weeks, biochemical analysis of intrahepatic lipids): significant reduction
- Hepatocellular hypertrophy, change versus control [2, 7]: did not significantly affect
- Microvesicular steatosis, change versus control [2, 7]: did not significantly affect
- Serum amyloid A ([2]; after 20 weeks of treatment, control 29.8 ± 5.0, mean ± SEM): 16.1 ± 3.3
- Plasma monocyte chemoattractant protein 1 ([2]; after 20 weeks of treatment, control 111.5 ± 17.1, mean ± SEM): 65.1 ± 5.1
- Body weight, change versus control ([2]; week 16 and 20, data not shown): did not significantly increase

Compound: CC(C)OC(=O)C(C)(C)Oc1ccc(C(=O)c2ccc(Cl)cc2)cc1 [fenofibrate]
- Plasma adiponectin, increase versus control ([3]; after 4 weeks of treatment): neither fenofibrate nor icosabutate affected
- Plasma insulin, change versus control ([3]; after 4 weeks of treatment): less pronounced
- Reduction of blood glucose AUC (0‐120 minutes) in oral glucose tolerance test ([3]; after 5 weeks of treatment, 2 g/kg glucose, 4-hour fasted): less potent effect
- Glucose metabolism, effect [3]: also improved glucose metabolism

Compound: CCc1ccc(CCOc2ccc(CC3SC(=O)NC3=O)cc2)nc1 (stereo not shown) [pioglitazone]
- Fibrosis, effect [4]: without change
- Lobular inflammation, effect [4]: improvements
- Plasma adiponectin, increase versus control ([3]; after 4 weeks of treatment): 4.5 fold
- HOMA‐IR, change versus control ([3]; after 4 weeks of treatment, icosabutate 135, pioglitazone 30 mg/kg/d): −97%
- Glucose metabolism, effect [3]: also improved glucose metabolism

Compound: CC/C=C\C/C=C\C/C=C\C/C=C\C/C=C\CCCC(=O)OCC [EPA ethyl ester, eicosapentaenoic acid (EPA) ethyl ester]
- Major adverse cardiovascular events, effect [5]: markedly reduce
- Effect on liver histology [6]: no effect
